Experimental data taken from ChEMBL document CHEMBL1649571, “In vitro activity of TR-700, the active ingredient of the antibacterial prodrug TR-701, a novel oxazolidinone antibacterial agent” (2009).

Tests used:
Type in all cases: functional
[1] = tested on: Bacteroides fragilis; experiment: Antibacterial activity against Bacteroides fragilis by CLSI M11-A7 agar dilution method
Procedure, shortened: (§1)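 Recent (2005 to 2008) clinical isolates. Anaerobes grown 48 h in an anaerobic glove box, with inoculum suspensions made in prereduced broth inside the box. A Steers replicator stamped the inoculum onto drug-supplemented agar. After absorption, plates were incubated 48 h at 37°C, then removed from the box and the MIC read. QC strains were run against the CLSI ranges.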

[2] = tested on: Phocaeicola vulgatus; experiment: Antibacterial activity against Bacteroides vulgatus by CLSI M11-A7 agar dilution method; procedure, shortened: as §1
[3] = tested on: Bacteroides thetaiotaomicron; experiment: Antibacterial activity against Bacteroides thetaiotaomicron by CLSI M11-A7 agar dilution method; procedure, shortened: as §1
[4] = tested on: Bacteroides ovatus; experiment: Antibacterial activity against Bacteroides ovatus by CLSI M11-A7 agar dilution method; procedure, shortened: as §1
[5] = tested on: Clostridium perfringens; experiment: Antibacterial activity against Clostridium perfringens by CLSI M11-A7 agar dilution method
Procedure, shortened: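 Reference agar dilution MIC on recent (2005–2008) clinical isolates. Cultures grown 48 h in an anaerobic glove box; inoculum suspended in prereduced broth inside the box and stamped by Steers replicator onto drug-supplemented agar. Plates incubated 48 h at 37°C before MIC reading. QC strains run alongside, required to fall within CLSI ranges.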

[6] = tested on: Peptostreptococcus anaerobius; experiment: Antibacterial activity against Peptostreptococcus anaerobius by CLSI M11-A7 agar dilution method; procedure, shortened: as §1
[7] = tested on: Parvimonas micra; experiment: Antibacterial activity against Peptostreptococcus micros by CLSI M11-A7 agar dilution method; procedure, shortened: as §1
[8] = tested on: Porphyromonas asaccharolytica; experiment: Antibacterial activity against Porphyromonas asaccharolytica by CLSI M11-A7 agar dilution method; procedure, shortened: as §1
[9] = tested on: Prevotella sp.; experiment: Antibacterial activity against Prevotella sp. by CLSI M11-A7 agar dilution method; procedure, shortened: as §1
[10] = tested on: Enterococcus faecalis; experiment: Antibacterial activity against vancomycin-susceptible Enterococcus faecalis by CLSI M7-A7 broth microdilution method
Procedure, shortened: (§2)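 Reference broth microdilution MIC under aerobic conditions on recent (2005–2008) clinical isolates from U.S. and non-U.S. sites. QC strains run alongside, required to fall within published CLSI ranges.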

[11] = tested on: Enterococcus faecalis; experiment: Antibacterial activity against vancomycin-resistant Enterococcus faecalis by CLSI M7-A7 broth microdilution method; procedure, shortened: as §2
[12] = tested on: Enterococcus faecium; experiment: Antibacterial activity against vancomycin-susceptible Enterococcus faecium by CLSI M7-A7 broth microdilution method; procedure, shortened: as §2
[13] = tested on: Enterococcus faecium; experiment: Antibacterial activity against vancomycin-resistant Enterococcus faecium by CLSI M7-A7 broth microdilution method; procedure, shortened: as §2
[14] = tested on: Streptococcus pneumoniae; experiment: Antibacterial activity against penicillin-susceptible Streptococcus pneumoniae by CLSI M7-A7 broth microdilution method; procedure, shortened: as §2
[15] = tested on: Streptococcus pneumoniae; experiment: Antibacterial activity against penicillin-intermediate Streptococcus pneumoniae by CLSI M7-A7 broth microdilution method; procedure, shortened: as §2
[16] = tested on: Streptococcus pneumoniae; experiment: Antibacterial activity against penicillin-resistant Streptococcus pneumoniae by CLSI M7-A7 broth microdilution method; procedure, shortened: as §2
[17] = tested on: Streptococcus pyogenes; experiment: Antibacterial activity against Streptococcus pyogenes by CLSI M7-A7 broth microdilution broth microdilution method; procedure, shortened: as §2
[18] = tested on: Streptococcus agalactiae; experiment: Antibacterial activity against Streptococcus agalactiae by CLSI M7-A7 broth microdilution method; procedure, shortened: as §2
[19] = tested on: Haemophilus influenzae; experiment: Antibacterial activity against Haemophilus influenzae by CLSI M7-A7 broth microdilution method
Procedure, shortened: (§3)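 Recent (2005 to 2008) clinical isolates from U.S. (80%) and non-U.S. (20%) sites. Aerobic MICs were determined by CLSI reference broth microdilution, with quality control strains checked against the published CLSI ranges.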

[20] = tested on: Moraxella catarrhalis; experiment: Antibacterial activity against Moraxella catarrhalis by CLSI M7-A7 broth microdilution method; procedure, shortened: as §3
[21] = tested on: Staphylococcus aureus; experiment: Antibacterial activity against methicillin-susceptible Staphylococcus aureus by CLSI M7-A7 broth microdilution method; procedure, shortened: as §2
[22] = tested on: Staphylococcus aureus; experiment: Antibacterial activity against methicillin-resistant Staphylococcus aureus by CLSI M7-A7 broth microdilution method; procedure, shortened: as §2
[23] = tested on: Staphylococcus aureus; experiment: Antibacterial activity against community-acquired methicillin-resistant Staphylococcus aureus by CLSI M7-A7 broth microdilution method; procedure, shortened: as §2
[24] = tested on: Staphylococcus epidermidis; experiment: Antibacterial activity against methicillin-susceptible Staphylococcus epidermidis by CLSI M7-A7 broth microdilution method
[25] = tested on: Staphylococcus epidermidis; experiment: Antibacterial activity against methicillin-resistant Staphylococcus epidermidis by CLSI M7-A7 broth microdilution method; procedure, shortened: as §2

C[C@@H](O)[C@H]1C(=O)N2C(C(=O)O)=C(SCCNC=N)C[C@H]12 [IMIPENEM ANHYDROUS]
≤ 0.06 µg/mL: MIC50 [9]
0.06 µg/mL: MIC50 [6] | MIC90 [8]
1 µg/mL: MIC90 [3] | MIC90 [6] | MIC90 [9]
0.5 µg/mL: MIC90 [1] | MIC90 [2] | MIC50 [3] | MIC90 [4] | MIC90 [5]
< 0.03 µg/mL: MIC50 [8]
0.12 µg/mL: MIC [1] | MIC50 [1] | MIC50 [5]
≤ 0.03 µg/mL: MIC [7] | MIC50 [7] | MIC90 [7] | MIC [8]
0.25 µg/mL: MIC [2] | MIC50 [2] | MIC50 [4]

CC(=O)NC[C@H]1CN(c2ccc(N3CCOCC3)c(F)c2)C(=O)O1 [LINEZOLID]
16 µg/mL: MIC50 [19]
32 µg/mL: MIC90 [19]
8 µg/mL: MIC50 [20] | MIC90 [20] | MIC90 [3] | MIC50 [4] | MIC90 [4]
1 µg/mL: MIC50 [14] | MIC90 [14] | MIC50 [15] | MIC90 [15] | MIC50 [16] | MIC90 [16] | MIC50 [17] | MIC50 [6] | MIC50 [7] | MIC50 [8] | MIC50 [24] | MIC50 [25]
2 µg/mL: MIC50 [10] | MIC90 [10] | MIC50 [11] | MIC90 [11] | MIC50 [12] | MIC50 [13] | MIC90 [13] | MIC90 [17] | MIC50 [18] | MIC90 [18] | MIC [2] | MIC50 [2] | MIC50 [5] | MIC90 [6] | MIC90 [7] | MIC90 [8] | MIC50 [9] | MIC50 [21] | MIC50 [22] | MIC50 [23] | MIC90 [24] | MIC90 [25]
4 µg/mL: MIC90 [12] | MIC [1] | MIC50 [1] | MIC90 [1] | MIC90 [2] | MIC [3] | MIC50 [3] | MIC90 [5] | MIC90 [9] | MIC90 [21] | MIC90 [22] | MIC90 [23]

Cc1ncc([N+](=O)[O-])n1CCO [METRONIDAZOLE]
> 32 µg/mL: MIC90 [5] | MIC90 [7] | MIC90 [9]
0.25 µg/mL: MIC50 [2] | MIC90 [2]
1 µg/mL: MIC90 [1] | MIC50 [3] | MIC90 [3] | MIC50 [4] | MIC90 [4] | MIC50 [5] | MIC90 [6] | MIC50 [8] | MIC90 [8]
0.5 µg/mL: MIC50 [6] | MIC50 [9]
≤ 0.06 µg/mL: MIC [7] | MIC50 [7]
0.12 µg/mL: MIC50 [1]
